Tests used:
[1] = molecular target: Muscarinic acetylcholine receptor M3 (Homo sapiens, UniProt P20309); experiment: Displacement of [3H]NMS from human muscarinic M3 receptor expressed in insect Sf9 cells
Summary of the method: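 Competition binding used Sf9 membranes stably expressing human M3, incubated with 0.29 nM [3H]-NMS (assay Kd 0.078 nM, Bmax 3.2 pmol/mg protein) in 50 mM Tris-HCl, 10 mM MgCl2, 1 mM EDTA, pH 7.4, 25 °C, 1 h. Nonspecific binding was set with 1 µM atropine. IC50 was taken from competition curves and converted to apparent Ki by Cheng-Prusoff.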

[2] = molecular target: T1, Muscarinic acetylcholine receptor M4 (Homo sapiens, UniProt P08173); experiment: Binding affinity to human muscarinic M4 receptor expressed in insect Sf9 cells
T1 sequence (P08173 whole entry): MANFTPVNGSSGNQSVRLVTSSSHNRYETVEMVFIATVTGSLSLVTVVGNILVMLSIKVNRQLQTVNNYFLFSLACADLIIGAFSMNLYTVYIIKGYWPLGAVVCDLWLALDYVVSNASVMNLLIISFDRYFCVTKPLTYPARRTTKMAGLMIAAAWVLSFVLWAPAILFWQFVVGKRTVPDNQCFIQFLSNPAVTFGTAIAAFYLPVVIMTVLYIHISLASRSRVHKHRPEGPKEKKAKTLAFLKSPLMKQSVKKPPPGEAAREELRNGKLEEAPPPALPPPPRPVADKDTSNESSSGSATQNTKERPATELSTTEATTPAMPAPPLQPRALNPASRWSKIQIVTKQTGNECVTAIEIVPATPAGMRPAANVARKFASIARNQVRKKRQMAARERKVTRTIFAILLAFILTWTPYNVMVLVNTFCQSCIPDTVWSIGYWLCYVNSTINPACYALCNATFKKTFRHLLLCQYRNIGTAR
Summary of the method: (§1)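 Membranes from Sf9 insect cells stably expressing the human receptor were incubated with 0.29 nM [3H]-NMS in 50 mM Tris-HCl, 10 mM MgCl2, 1 mM EDTA, pH 7.4, for 1 h at 25 °C. Nonspecific binding was defined with 1 µM atropine. IC50 was taken from competition curves and converted to apparent Ki by Cheng-Prusoff.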

[3] = molecular target: T2, Muscarinic acetylcholine receptor M5 (Homo sapiens, UniProt P08912); experiment: Binding affinity to human muscarinic M5 receptor expressed in insect Sf9 cells; summary of the method: as §1
T2 sequence (P08912 whole entry): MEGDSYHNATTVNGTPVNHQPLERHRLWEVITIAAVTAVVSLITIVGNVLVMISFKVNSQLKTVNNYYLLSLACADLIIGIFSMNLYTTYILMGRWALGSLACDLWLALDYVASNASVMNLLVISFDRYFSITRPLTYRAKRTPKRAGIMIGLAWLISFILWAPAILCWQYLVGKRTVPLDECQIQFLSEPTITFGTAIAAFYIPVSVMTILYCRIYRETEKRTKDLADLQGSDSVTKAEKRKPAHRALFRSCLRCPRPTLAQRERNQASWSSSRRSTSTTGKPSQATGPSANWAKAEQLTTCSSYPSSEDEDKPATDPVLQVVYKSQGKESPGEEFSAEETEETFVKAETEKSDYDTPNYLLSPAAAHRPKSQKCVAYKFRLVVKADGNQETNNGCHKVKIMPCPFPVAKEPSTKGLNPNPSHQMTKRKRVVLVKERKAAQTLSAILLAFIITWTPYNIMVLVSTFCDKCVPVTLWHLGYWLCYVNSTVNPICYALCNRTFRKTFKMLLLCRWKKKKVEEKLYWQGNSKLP

[4] = molecular target: T3, Muscarinic acetylcholine receptor M1 (Homo sapiens, UniProt P11229); experiment: Binding affinity to human muscarinic M1 receptor expressed in insect Sf9 cells; summary of the method: as §1
T3 sequence (P11229 whole entry): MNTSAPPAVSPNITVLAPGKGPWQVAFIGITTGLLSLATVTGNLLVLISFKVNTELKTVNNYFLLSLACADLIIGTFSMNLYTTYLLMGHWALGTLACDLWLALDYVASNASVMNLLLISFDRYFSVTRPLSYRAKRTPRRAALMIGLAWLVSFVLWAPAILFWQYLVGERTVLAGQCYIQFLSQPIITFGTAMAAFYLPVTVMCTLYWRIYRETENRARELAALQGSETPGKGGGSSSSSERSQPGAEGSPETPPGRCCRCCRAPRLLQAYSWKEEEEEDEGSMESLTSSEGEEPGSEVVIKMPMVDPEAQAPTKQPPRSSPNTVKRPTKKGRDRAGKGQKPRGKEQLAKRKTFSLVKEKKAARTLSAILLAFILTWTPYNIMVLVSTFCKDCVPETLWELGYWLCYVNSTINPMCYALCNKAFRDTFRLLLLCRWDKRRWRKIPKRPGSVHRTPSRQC

[5] = molecular target: T4, Muscarinic acetylcholine receptor M2 (Homo sapiens, UniProt P08172); experiment: Binding affinity to human muscarinic M2 receptor expressed in insect Sf9 cells; summary of the method: as §1
T4 sequence (P08172 whole entry): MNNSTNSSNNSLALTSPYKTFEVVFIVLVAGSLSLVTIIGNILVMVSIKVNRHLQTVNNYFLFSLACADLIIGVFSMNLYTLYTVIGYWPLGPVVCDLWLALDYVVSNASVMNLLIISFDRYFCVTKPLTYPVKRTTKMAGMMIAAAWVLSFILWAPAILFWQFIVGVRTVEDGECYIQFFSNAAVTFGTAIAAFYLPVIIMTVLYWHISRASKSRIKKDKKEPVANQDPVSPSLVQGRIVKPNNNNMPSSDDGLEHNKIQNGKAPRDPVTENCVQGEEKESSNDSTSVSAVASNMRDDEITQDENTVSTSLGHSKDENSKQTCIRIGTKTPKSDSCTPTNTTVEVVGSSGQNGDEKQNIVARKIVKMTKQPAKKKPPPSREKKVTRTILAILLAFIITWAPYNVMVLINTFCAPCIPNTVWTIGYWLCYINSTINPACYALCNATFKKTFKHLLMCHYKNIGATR

Sequence of Muscarinic acetylcholine receptor M3 (P20309 whole entry): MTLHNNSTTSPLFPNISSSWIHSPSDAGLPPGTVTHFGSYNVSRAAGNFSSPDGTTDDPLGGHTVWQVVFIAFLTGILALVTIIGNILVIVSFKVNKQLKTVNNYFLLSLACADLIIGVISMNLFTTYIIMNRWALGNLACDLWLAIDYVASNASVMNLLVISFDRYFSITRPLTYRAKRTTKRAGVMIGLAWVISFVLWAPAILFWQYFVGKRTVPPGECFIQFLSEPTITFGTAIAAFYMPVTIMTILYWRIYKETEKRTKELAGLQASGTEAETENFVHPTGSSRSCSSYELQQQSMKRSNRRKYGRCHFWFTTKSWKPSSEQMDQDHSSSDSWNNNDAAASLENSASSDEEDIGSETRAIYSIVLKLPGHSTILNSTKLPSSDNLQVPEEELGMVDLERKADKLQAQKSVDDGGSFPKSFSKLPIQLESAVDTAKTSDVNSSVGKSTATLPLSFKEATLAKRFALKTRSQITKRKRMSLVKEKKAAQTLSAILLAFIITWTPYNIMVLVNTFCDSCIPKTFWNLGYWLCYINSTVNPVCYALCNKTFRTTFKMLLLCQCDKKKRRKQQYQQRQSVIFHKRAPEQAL

| SMILES | IC50 [1] | Ki [1] | also measured |
| --- | --- | --- | --- |
| CCCCCCCCCCCC(OC(=O)C(CCCCN(O)C(C)=O)NC(=O)c1coc(-c2ccccc2O)n1)C(C)C(=O)NC1CCCCNC1=O (stereo not given) [NOCARDIMICIN C] | 4700 nM | 1000 nM | – |
| CCCCCCCCCC(OC(=O)C(CCCCN(O)C(C)=O)NC(=O)c1coc(-c2ccccc2O)n1)C(C)C(=O)NC1CCCCN(O)C1=O (stereo not given) [NOCARDIMICIN A] | 5890 nM | 1250 nM | – |
| CCCCCCCCCCCCCCCC(OC(=O)C(CCCCN(O)C(C)=O)NC(=O)c1coc(-c2ccccc2O)n1)C(C)C(=O)NC1CCCCN(O)C1=O (stereo not given) [NOCARDIMICIN F] | 6290 nM | 1330 nM | – |
| CCCCCCCCCCCCCC(OC(=O)C(CCCCN(O)C(C)=O)NC(=O)c1coc(-c2ccccc2O)n1)C(C)C(=O)NC1CCCCNC1=O (stereo not given) [NOCCARDIMICIN E] | 4560 nM | 970 nM | – |
| CCCCCCCCCCCCCC(OC(=O)C(CCCCN(O)C(C)=O)NC(=O)c1coc(-c2ccccc2O)n1)C(C)C(=O)NC1CCCCN(O)C1=O (stereo not given) [NOCARDIMICIN D] | 1100 nM | 230 nM | – |
| CCCCCCCCCCCC(OC(=O)C(CCCCN(O)C(C)=O)NC(=O)c1coc(-c2ccccc2O)n1)C(C)C(=O)NC1CCCCN(O)C1=O (stereo not given) [NOCARDIMICIN B] | 630 nM | 130 nM | IC50 [2]: 1040 nM; Ki [2]: 140 nM; IC50 [3]: 1640 nM; Ki [3]: 1180 nM; IC50 [4]: 2030 nM; Ki [4]: 490 nM; IC50 [5]: 1780 nM; Ki [5]: 630 nM |

From ChEMBL document CHEMBL1141748, “Nocardimicins A, B, C, D, E, and F, siderophores with muscarinic M3 receptor inhibiting activity from Nocardia sp. TP-A0674” (J Nat Prod, 2005)
